These results are taken from the RNAGym collection of RNA variant scans (doi:10.1126/science.aae0568).

Variants at the floor of the assay were thinned out.

To fix the notation:
B1: tRNA (parent)
chain: GUUCCGUUGGCGUAAUGGUAACGCGUCUCCCUCCUAAGGAGAAGACUGCGGGUUCGAGUCCCGUACGGAACG

The variants in this data set derive from B1. In words: yeast fitness relative to wild type (ratio to wild type); higher = fitter; tRNA-Arg(CCU), competitive growth, 37 C, YPD. The essentials: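 Variants of the tRNA-Arg(CCU) gene, chemically synthesised with a 3% per-site mutation rate at 69 sites, were placed at the native genomic locus in Saccharomyces cerevisiae. The pooled strains were competed in YPD at 37°C for 24 hours in six parallel replicates. Gene amplicons from the start population and from each end population were read by 100-nucleotide paired-end sequencing. Darwinian fitness relative to wild type came from changes in genotype frequencies; genotypes needed ≥ 100 starting reads, and estimates < 0.5 were set to 0.5.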
As to GUUCCAUUGGCGUAAUGGUAAGGCGUCUCCCUCCUAAGGAGAAGACUGCGGGUUCGAGUACUGUACGGAACG, the yeast fitness is at most 0.5.

Regarding GUUCCAUUGGCGUAAUGGUAAAGCGUCUCCCUCCAAAGGAGAAGACUGCGGGUUCGAGUCCCGUACGGAACG, the yeast fitness was at most 0.5.

With GUUCCAUUGGCGUAAUGGUAACGCGUGUCCCUCCUCAGGAGCAGACUGCGGGUUCGAGUCCCGUACGGAACG, the yeast fitness was found to be 0.58.

GUUCCAUUGGCGUAAUGGUAACGUGUCUCCCUCCUAAGGAGAAGACUGCGGGUUCGAGUCGCGUACGUAACG: the yeast fitness was at most 0.5.

For GUUCCAUUGGGGUAAUUGUAACGCGUCUCCCUCCUAAAGAGAUGACUGCGGGUACGAGUCCCGUACGGAACG, the yeast fitness was at most 0.5.

As to GUUCCAUUGGCGUAAUGGUAACGUGUCUCCCUCCUAAGGAGAAGACUGCGGGUUCGAGCCCCGUACGGCACG, the yeast fitness was at most 0.5.

Turning to GUUCCAUUGGCGUAAUGGUAACGCGUUUCCCUCCUAAGGAGUAGACUGCGGGUUCGAGUCCCGUACGGAACG, the yeast fitness was at most 0.5.

With GUUCCAUUGGGGUAAUGGUAACGCGUCUCCCUCCUAAGGAGAAGACUGCGGGUUCGAGUCGCGUACGGAACG, the yeast fitness is at most 0.5.

For GUUCCAUUGGUGUAAUGGUAACGCGUCUCCCUCCUAAGGAGAAGACUGCGGGUUCGAGUCCCGUACGAAACG, the yeast fitness was at most 0.5.

On to GUUCCAUUGGUGUAAUGGUAACGCGUCUCCCUCCUAAGGAGAAGACUGCGGGUUUGAGUCCCGUACGGAACG, for which the yeast fitness was found to be 0.814.

For GUUCCAUUGGCGUAAUGGUAACGUGUCUCCCUCCUAAGGUGAAGUCUGCGGGUUCGAGUCCCGUACGGAACG, the yeast fitness is at most 0.5.

As to GUUCCAUUGGCGUAAUGGUAACGCGUGUCCCUCGUAAGGAGAAGACUGCGGGUUCGAGUCCCGUCCGGAACG, the yeast fitness is at most 0.5.

Regarding GUUCCAUUGGCGUAAUGGUAACGAGUUUGCCUCCUAAGGAGAACACUGCGGGUUCGAGUCCCGUACGCAACG, the yeast fitness is at most 0.5.

Regarding GUUCCAUUGGAGUAAUGGUAACGCGUCUCCCUCCUAAGGAGAAGACCGCGGGUUCGAGUCCCGUACGGAACG, the yeast fitness is at most 0.5.

In the case of GUUCCAUUGGCGUAAUGGUAACGUGGCUCCCUCAUAAGGAGAAGAGUGCGGGUUCAAGUCCCGUAUGGAACG, the yeast fitness was at most 0.5.

Regarding GUUCCAUUGGCGUAAUGGUAACGCGUUUACCUCCUAAGGAGAAGACUGCGGGUUCGACUCCCGUAUGGAACG, the yeast fitness was at most 0.5.

Consider GUUCCAUUGGUGCAAUGGUAACGCGUCUCCCUCCUAAGGAGAGGACUGCGGGUUCGAGUCCCGUACAGAACG, for which the yeast fitness amounted to 0.58.

As for GUUCCAUUGGAGUAAUGGUAACGCGUCUCCCUCCUAAGGAGAAGACUGCGGGUUCGAGUCCCGUAUGGAACG, the yeast fitness worked out at 0.592.

In the case of GUUCCAUUGGCGUAAUGGUAACGCGUCUGCCUCCUAAGGAGAAGACUGCGGGUUCGAGUCCCGUACGGAACG, the yeast fitness turned out to be 0.634.

On to GUUCCAUUGGCGUAAUGGUAACGCGUCUUCCUCCUAAGGAGAAGACUGCGGGUUCGAGUCCCGUACGGAACG, for which the yeast fitness stood at 0.748.

In the case of GUUCCAUUGGCGUAAUGGUAACGCGUCUUCCUCCUAAGGAGUUGACUGCGGGUUGGAGUCCCGUACGGAACG, the yeast fitness was at most 0.5.

Regarding GUUCCAUUGGCGUAAUGGUAACGCGUGUCCCUCCUAACGAGAAGACUGCGGGUUCGAGUCCCGUACGGAACG, the yeast fitness was at most 0.5.

In the case of GUUCCAUUGGUGUAAUGGUAACGCGUCUCCCUCCUAAGGAGAAGACUGCGGGUUCGAGUCCCGUACGGUACG, the yeast fitness turned out to be 0.707.

With GUUCCAUUGGGGUAAUGGUAACGCGUCUCCCUCCUACGGAGAAGACUGCGGGUUCGAGUACCGUACGGAGCG, the yeast fitness was at most 0.5.

For the variant GUUCCAUUGGCGUAAUGGUAACGUGUCUCCCUCCUCAGGAGAUGACUGCGGGUUCGAGUCCCGUACGGUACG, the yeast fitness was at most 0.5.

In the case of GUUCCAUUGGCGUAAUGGUAACGAGUCUCCCUCCUAAGGAGAAGACUGCGGGUUCGAGUCCCGUACGGAACG, the yeast fitness turned out to be 0.654.

On to GUUCCAUUGGCGUAAUGGUAACGCGUAUCUCUCCUAAGGACAUGACUGAGGGUUCGAGUCCCGUACGGAACG, for which the yeast fitness amounted to 0.52.

Regarding GUUCCAUUGGGGUAAUGGUAACGCGUCUCCCUCCUAAGGAGAAGUCUGCGGGUUCGGGUCCCGUACGGAGCG, the yeast fitness was at most 0.5.

As to GUUCCAUUGGGGUAAUGGUACGGCGUCUCGCUCCUAAGGAGAAGUCUGCGGGUUCGAGUCCCGUACGGAACG, the yeast fitness was at most 0.5.

Take GUUCCAUUGGCGUAAUGGUAACGCGUGUCCCUCCUCAGGAGCAGACUGCGGGUUCGUGUCCCGAACGGACCG: the yeast fitness is at most 0.5.

Turning to GUUCCAUUGGCGUAAUGGUAACGCGUCUGCCCCCUAAGGAGAAGACUGCGGGUUCGAGUCCCGUACGGCACG, the yeast fitness is at most 0.5.

With GUUCCAUUGGCGUAAUGGUAACGUGUCUCCCUCCUAUGGUGAAGACUGCGGGUUCGAGUCCCGUACGGAACG, the yeast fitness is at most 0.5.

On to GUUCCAUUGGUGUAAUGGUAACGCGUCUCCCUCCUAAGGAGAAGACUGCGGGUUCGAGUCCAGUUUGGAACG, for which the yeast fitness is at most 0.5.

Regarding GUUCCAUUGGAGUAACGGUAACGCGUCUCCCGCCUAAGGAGAAGACUGGGGGUUAGAGUCCCGUACGGAACG, the yeast fitness is at most 0.5.

For GUUCCAUUGGCGUAAUGGUAACGCGUCUACCCCCUAAGGAGUAGACUGCGGGUUCGAGUCCCGUACAGAACG, the yeast fitness was at most 0.5.

Turning to GUUCCAUUGGCGUAAUGGUAAUGCGUCUCCCUCCUAAGGAGCAGACUGCGGGUACGAGUCCCGUACGGAACG, the yeast fitness was at most 0.5.

As to GUUCCAUUGGCGUAAUGGUAACGUGUCUCCCUCCUAAGGAGAAGACUGCGGGUUCGAAUCCCGUACGGAACG, the yeast fitness worked out at 0.67.
